For experiment [1], the target named is Mitogen-activated protein kinase kinase kinase 1 (Homo sapiens) (UniProt Q13233). The experiment can be described thus: Inhibition of recombinant human N-terminal GST/C-terminal His6-tagged MEKK1 ((877 to 1563 residues) expressed in Escherichia coli assessed as remaining activity at 1 uM using MBP as substrate incubated for 30 mins in presence of [gamma-33P]ATP by filter binding method relative to control.

In experiment [2] the target is Phosphatidylinositol 4,5-bisphosphate 3-kinase catalytic subunit beta isoform (Homo sapiens, UniProt P42338). The experiment can be described thus: Inhibition of PI3Kbeta (unknown origin) using PtdIns(4,5)P2 as substrate preincubated for 20 mins followed by substrate addition and measured after 80 mins by Kinase-Glo assay. Background: In Kinase-Glo more light means more ATP remaining.

Experiment [3] addresses Activated CDC42 kinase 1 (Homo sapiens) (UniProt Q07912). The experiment in a line: Inhibition of human ACK1 at 1 uM using polyEy as substrate in presence of 33P-ATP by ProQinase assay.
Experiment [4] addresses Glycogen synthase kinase-3 alpha (Homo sapiens) (UniProt P49840). The experiment in a line: Inhibition of human GSK3alpha at 1 uM using SUPT5 754-837 as substrate in presence of 33P-ATP by ProQinase assay.
The target in experiment [5] is Myosin light chain kinase 2, skeletal/cardiac muscle (Homo sapiens) (UniProt Q9H1R3). The experiment in a line: Inhibition of human MYLK2 at 1 uM using RB-S6P as substrate in presence of 33P-ATP by ProQinase assay.
Experiment [6] has as its target Proto-oncogene tyrosine-protein kinase ROS (Homo sapiens) (UniProt P08922). The experiment in a line: Inhibition of human ROS at 1 uM using poly(Ala,Glu,Lys,Tyr) as substrate in presence of 33P-ATP by ProQinase assay.
The target in experiment [7] is Mitogen-activated protein kinase 12 (Homo sapiens) (UniProt P53778). The experiment can be described thus: Inhibition of human P38gamma at 1 uM using RBER-IRStide as substrate in presence of 33P-ATP by ProQinase assay.
Experiment [8] deals with Fibroblast growth factor receptor 2 (Homo sapiens) (UniProt P21802). The experiment can be described thus: Inhibition of human FGFR2 at 1 uM using polyEY as substrate in presence of 33P-ATP by ProQinase assay.
Experiment [9] has as its target Serine/threonine-protein kinase MARK2 (Homo sapiens) (UniProt Q7KZI7). The experiment in a line: Inhibition of recombinant human N-terminal His6-tagged MARK2 (2 to 691 residues) expressed in baculovirus infected Sf21 cells assessed as remaining activity at 1 uM using KKKVSRSGLYRSPSMPENLNRPR as substrate incubated for 30 mins in presence of [gamma-33P]ATP by filter binding method relative to control.

For experiment [10], the target named is Tyrosine-protein kinase SYK (Homo sapiens) (UniProt P43405). The experiment in a line: Inhibition of recombinant human N-terminal His6-tagged SYK (1 to 635 residues) expressed in baculovirus infected Sf21 cells assessed as remaining activity at 1 uM using Poly (Glu,Tyr) as substrate incubated for 30 mins in presence of [gamma-33P]ATP by filter binding method relative to control.

Experiment [11] concerns the target Tyrosine-protein kinase TXK (Homo sapiens) (UniProt P42681). The experiment can be described thus: Inhibition of human TXK at 1 uM using RBER-CHKtide as substrate in presence of 33P-ATP by ProQinase assay.
Experiment [12] addresses Casein kinase 2 (Homo sapiens) (UniProt P67870+P68400+P19784+Q8NEV1). The experiment can be described thus: Inhibition of CK2 (unknown origin) assessed as remaining activity at 1 uM relative to control. It is filed as protein assay. Summed up:
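Dundee panel of 140 protein kinases, tested at a single 1 μM concentration. Each assay was run in triplicate. Remaining activity is expressed relative to a control reaction without inhibitor, as mean ± S.D. Conditions for each kinase were those of the screening centre.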

Experiment [13] deals with Serine/threonine-protein kinase N2 (Homo sapiens) (UniProt Q16513). The experiment in a line: Inhibition of human PRK2 at 1 uM using RBER-CHKtide as substrate in presence of 33P-ATP by ProQinase assay.
In experiment [14] the target is AMPK alpha1/beta2/gamma1 (Homo sapiens) (UniProt O43741+P54619+Q13131). The experiment in a line: Inhibition of recombinant N-terminal His6-tagged human AMPKalpha1 (11 to 559 residues)/AMPKbeta2 (1 to 272 residues)/AMPKgamma1 (1 to 331 residues) expressed in baculovirus infected Sf21 cells assessed as remaining activity at 1 uM using SAMS as substrate incubated for 30 mins in presence of [gamma-33P]ATP relative to control.

The target in experiment [15] is Diacylglycerol kinase beta (Homo sapiens) (UniProt Q9Y6T7). The experiment can be described thus: Inhibition of DGKbeta (unknown origin) at 1 uM.
The target of experiment [16] is Muscle, skeletal receptor tyrosine-protein kinase (Homo sapiens) (UniProt O15146). The experiment in a line: Inhibition of human MUSK at 1 uM using poly(Ala,Glu,Lys,Tyr) as substrate in presence of 33P-ATP by ProQinase assay.
Experiment [17] addresses Serine/threonine-protein kinase SIK3 (Homo sapiens) (UniProt Q9Y2K2). The experiment can be described thus: Inhibition of recombinant human N-terminal GST and HA-tagged SIK3 (2 to 1369 residues) expressed in baculovirus infected Sf21 cells assessed as remaining activity at 1 uM using ALNRTSSDSALHRRR as substrate incubated for 30 mins in presence of [gamma-33P]ATP by filter binding method relative to control.

The test system of experiment [18] is Dual specificity mitogen-activated protein kinase kinase 6 (Homo sapiens), P52564 [S207D,T211D]. The experiment in a line: Inhibition of human MKK6 S207D/T211D double mutant at 1 uM using p38-alpha KA as substrate in presence of 33P-ATP by ProQinase assay.
The target in experiment [19] is Interleukin-1 receptor-associated kinase 4 (Homo sapiens) (UniProt Q9NWZ3). The experiment in a line: Inhibition of human IRAK4 at 1 uM using RB-CTF as substrate in presence of 33P-ATP by ProQinase assay.
For experiment [20], the target named is Proto-oncogene tyrosine-protein kinase Src (Homo sapiens) (UniProt P12931). The experiment can be described thus: Inhibition of human GST/His-tagged SRC at 1 uM using PolyEY as substrate in presence of 33P-ATP by ProQinase assay.
Experiment [21] addresses Casein kinase II subunit alpha' (Homo sapiens) (UniProt P19784). The experiment in a line: Inhibition of human CK2alpha2 at 1 uM using casein as substrate in presence of 33P-ATP by ProQinase assay.
Experiment [22] deals with Serine/threonine-protein kinase WNK1 (Homo sapiens) (UniProt Q9H4A3). The experiment can be described thus: Inhibition of human WNK1 at 1 uM using 3xChocktide-PKC as substrate in presence of 33P-ATP by ProQinase assay.
A further experiment deals with U2OS. The experiment can be described thus: Inhibition of PI3K in human U2OS cells expressing GFP-PHAkt1 assessed as reduction in IGF-stimulated PtdIns(3,4,5)P3/PtdIns(3,4)P2 level […] at 1 uM pre incubated for 1 hr followed by IGF stimulation and measured after 15 mins by Alexa Fluor 488 staining based fluorescence microscopic analysis. It is filed as subcellular. The conditions noted are these: time 1.25 hrs.

pIC50: −log10 of the molar value. Active and inactive are the calls of the source. The rule behind the calls is not given here.

Our source for the Activity, IC50 and inhibition values is ChEMBL document CHEMBL5705899 (Biochem J, 2014).

As usually defined, the pIC50 is −log10 of the IC50, conventionally taken in molar units. A lower pIC50 goes with a high IC50.

Sequence of Serine/threonine-protein kinase N2 (Homo sapiens) (Q16513 whole entry, looked up, the tested form may be a part): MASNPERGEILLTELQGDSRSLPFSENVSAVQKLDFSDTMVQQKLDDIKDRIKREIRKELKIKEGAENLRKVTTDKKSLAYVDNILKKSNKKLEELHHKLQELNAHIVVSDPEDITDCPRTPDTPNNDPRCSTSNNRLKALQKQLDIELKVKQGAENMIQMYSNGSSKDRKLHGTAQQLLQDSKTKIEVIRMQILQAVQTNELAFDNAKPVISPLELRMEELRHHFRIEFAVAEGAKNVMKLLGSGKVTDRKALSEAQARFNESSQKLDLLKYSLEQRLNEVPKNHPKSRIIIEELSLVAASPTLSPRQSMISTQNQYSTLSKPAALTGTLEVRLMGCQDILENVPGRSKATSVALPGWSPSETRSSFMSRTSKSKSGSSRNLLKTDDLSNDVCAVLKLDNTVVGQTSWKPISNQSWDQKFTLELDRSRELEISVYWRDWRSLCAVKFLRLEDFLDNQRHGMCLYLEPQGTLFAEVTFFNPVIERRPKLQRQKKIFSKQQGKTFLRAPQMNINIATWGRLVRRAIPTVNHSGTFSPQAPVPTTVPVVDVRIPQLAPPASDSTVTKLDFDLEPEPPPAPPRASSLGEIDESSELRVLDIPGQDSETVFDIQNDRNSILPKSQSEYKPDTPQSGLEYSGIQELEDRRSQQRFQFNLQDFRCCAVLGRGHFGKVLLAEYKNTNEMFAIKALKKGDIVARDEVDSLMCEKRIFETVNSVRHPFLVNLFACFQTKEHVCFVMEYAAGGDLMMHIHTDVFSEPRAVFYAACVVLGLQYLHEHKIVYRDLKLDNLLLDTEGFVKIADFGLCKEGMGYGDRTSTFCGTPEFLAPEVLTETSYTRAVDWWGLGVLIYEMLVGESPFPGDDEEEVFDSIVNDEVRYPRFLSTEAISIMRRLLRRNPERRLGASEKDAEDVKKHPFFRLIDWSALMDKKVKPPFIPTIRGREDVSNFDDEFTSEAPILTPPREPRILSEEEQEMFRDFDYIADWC
Sequence of Serine/threonine-protein kinase WNK1 (Homo sapiens) (Q9H4A3 whole entry, looked up): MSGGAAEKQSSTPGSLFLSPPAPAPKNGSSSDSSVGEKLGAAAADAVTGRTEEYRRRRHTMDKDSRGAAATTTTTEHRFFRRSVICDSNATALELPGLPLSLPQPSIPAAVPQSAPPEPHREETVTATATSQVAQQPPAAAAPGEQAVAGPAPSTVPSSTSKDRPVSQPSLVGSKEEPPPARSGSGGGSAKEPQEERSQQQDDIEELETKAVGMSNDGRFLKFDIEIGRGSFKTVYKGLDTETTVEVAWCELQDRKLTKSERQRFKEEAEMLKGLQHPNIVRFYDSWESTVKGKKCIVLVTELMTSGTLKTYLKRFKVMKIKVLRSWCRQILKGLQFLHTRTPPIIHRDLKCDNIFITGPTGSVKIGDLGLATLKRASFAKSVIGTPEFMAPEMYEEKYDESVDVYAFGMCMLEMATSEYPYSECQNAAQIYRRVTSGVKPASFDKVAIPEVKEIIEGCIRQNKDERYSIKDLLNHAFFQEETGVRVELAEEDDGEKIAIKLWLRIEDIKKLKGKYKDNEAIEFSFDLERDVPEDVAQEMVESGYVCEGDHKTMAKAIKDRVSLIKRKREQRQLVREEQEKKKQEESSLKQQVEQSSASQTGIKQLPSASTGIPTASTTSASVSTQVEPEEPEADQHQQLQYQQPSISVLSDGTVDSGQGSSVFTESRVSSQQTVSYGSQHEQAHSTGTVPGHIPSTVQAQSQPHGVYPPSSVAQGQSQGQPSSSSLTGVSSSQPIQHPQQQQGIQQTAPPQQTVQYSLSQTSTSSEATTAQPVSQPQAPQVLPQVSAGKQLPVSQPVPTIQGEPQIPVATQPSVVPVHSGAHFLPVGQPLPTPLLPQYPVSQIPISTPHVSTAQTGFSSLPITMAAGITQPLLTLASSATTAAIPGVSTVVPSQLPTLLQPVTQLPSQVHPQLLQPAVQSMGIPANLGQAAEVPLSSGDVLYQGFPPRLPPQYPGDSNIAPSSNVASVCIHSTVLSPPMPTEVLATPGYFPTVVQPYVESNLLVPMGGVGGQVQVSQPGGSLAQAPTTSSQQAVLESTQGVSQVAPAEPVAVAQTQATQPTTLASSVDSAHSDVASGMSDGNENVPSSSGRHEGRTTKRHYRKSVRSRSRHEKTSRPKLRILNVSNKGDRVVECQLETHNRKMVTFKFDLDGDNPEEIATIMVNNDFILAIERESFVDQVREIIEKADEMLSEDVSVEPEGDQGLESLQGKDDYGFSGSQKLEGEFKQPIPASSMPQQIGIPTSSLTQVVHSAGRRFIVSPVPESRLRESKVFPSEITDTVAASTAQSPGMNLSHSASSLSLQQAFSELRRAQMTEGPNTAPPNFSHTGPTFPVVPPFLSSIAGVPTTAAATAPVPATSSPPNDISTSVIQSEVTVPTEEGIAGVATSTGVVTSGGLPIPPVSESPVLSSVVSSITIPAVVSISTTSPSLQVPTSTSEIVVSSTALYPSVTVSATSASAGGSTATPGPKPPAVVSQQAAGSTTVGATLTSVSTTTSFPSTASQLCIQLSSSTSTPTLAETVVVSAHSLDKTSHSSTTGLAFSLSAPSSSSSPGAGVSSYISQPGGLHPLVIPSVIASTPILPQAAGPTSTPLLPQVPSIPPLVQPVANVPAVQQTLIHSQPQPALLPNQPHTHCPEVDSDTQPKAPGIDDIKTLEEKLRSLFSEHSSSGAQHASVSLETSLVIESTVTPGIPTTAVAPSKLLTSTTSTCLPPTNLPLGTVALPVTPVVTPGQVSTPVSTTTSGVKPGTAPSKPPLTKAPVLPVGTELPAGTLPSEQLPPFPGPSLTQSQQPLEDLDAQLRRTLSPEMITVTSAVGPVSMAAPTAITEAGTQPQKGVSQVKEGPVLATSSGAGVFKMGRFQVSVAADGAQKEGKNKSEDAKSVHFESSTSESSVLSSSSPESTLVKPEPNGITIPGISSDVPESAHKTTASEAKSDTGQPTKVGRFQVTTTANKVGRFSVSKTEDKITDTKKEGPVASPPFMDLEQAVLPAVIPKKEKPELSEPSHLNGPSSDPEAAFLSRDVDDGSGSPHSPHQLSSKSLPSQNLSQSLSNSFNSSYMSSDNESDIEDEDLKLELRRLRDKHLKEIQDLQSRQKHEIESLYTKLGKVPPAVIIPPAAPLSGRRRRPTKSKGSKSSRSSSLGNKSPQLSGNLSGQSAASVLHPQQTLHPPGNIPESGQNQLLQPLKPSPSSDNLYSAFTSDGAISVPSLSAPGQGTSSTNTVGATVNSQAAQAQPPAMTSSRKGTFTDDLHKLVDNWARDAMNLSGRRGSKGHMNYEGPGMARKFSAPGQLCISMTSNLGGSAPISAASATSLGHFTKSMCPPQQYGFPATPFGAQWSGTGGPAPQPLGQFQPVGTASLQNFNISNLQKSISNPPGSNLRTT
Sequence of Casein kinase II subunit alpha' (Homo sapiens) (P19784 whole entry, looked up): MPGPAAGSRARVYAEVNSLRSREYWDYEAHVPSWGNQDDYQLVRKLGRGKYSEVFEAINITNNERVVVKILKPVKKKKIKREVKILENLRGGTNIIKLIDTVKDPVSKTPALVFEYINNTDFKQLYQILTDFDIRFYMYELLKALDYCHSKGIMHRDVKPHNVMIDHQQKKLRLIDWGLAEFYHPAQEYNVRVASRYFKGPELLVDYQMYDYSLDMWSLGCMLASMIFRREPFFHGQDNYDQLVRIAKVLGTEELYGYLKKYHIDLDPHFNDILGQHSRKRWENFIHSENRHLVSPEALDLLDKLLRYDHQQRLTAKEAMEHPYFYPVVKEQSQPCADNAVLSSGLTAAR
Sequence of Tyrosine-protein kinase TXK (Homo sapiens) (P42681 whole entry): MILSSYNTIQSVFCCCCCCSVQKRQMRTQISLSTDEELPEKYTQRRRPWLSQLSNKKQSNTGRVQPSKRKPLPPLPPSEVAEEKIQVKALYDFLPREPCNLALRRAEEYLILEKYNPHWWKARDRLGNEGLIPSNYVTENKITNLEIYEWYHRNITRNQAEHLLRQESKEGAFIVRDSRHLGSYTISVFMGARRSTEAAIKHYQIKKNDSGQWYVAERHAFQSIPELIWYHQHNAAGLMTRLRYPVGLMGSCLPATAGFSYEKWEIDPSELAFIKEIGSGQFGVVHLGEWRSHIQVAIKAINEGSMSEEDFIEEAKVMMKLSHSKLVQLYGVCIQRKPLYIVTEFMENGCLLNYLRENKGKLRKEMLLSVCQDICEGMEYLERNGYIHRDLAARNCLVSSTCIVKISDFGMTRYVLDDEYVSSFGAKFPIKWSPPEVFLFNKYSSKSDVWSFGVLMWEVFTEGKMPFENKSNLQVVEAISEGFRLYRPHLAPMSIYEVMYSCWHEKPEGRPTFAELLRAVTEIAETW
Sequence of Glycogen synthase kinase-3 alpha (Homo sapiens) (P49840 2-483 limits assumed): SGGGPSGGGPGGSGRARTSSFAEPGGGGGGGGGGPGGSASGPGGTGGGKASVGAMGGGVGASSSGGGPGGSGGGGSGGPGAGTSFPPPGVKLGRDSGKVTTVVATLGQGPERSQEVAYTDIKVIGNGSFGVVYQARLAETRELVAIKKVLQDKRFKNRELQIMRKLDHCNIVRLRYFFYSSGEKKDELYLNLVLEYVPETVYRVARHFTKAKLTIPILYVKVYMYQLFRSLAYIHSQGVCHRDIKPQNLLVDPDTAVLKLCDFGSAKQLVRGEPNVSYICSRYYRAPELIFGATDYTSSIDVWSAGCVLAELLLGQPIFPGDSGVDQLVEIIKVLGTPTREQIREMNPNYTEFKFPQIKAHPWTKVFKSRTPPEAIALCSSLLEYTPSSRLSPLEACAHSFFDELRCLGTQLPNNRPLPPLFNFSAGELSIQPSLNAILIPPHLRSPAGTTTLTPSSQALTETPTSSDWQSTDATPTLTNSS
Sequence of Dual specificity mitogen-activated protein kinase kinase 6 (Homo sapiens), P52564 [S207D,T211D] (P52564 whole entry S207D/T211D): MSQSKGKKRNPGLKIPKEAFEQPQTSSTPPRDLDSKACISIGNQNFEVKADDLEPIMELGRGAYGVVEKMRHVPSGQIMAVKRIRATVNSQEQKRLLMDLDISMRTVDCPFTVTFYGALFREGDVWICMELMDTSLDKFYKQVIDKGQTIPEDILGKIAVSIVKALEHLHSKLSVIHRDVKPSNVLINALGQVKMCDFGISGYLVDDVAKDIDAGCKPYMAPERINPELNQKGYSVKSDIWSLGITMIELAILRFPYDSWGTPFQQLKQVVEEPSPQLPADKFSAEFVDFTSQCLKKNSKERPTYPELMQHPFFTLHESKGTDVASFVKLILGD

Take `CC(C)(O)CNc1ncc(-c2ccnc(Nc3ccnc(Cl)c3)n2)c(CC2CC2)n1`: the Activity came out at 109% in experiment [1]; 108% in experiment [9]; 91% in experiment [10]; 111% in [12]; 96% in [14]; 112% in experiment [17]. In addition, the pIC50 in experiment [2] was 4.67. For the same compound, the inhibition result in experiment [3], in experiment [4], in [5], in experiment [6], in experiment [7] and in [8] was “inactive” each time. The inhibition entry in experiment [11], in [13], in experiment [15], in experiment [16], in [18] and in experiment [19] was “inactive” each time. The inhibition result (in [20]; in experiment [21]; in [22]; in the experiment on U2OS) was “inactive” in each case.
